Data published in ChEMBL document CHEMBL4513216, “Probing the Open Global Health Chemical Diversity Library for Multistage-Active Starting Points for Next-Generation Antimalarials” (ACS Infect Dis, 2020).

Experiment: Toxicity liver stage against HepG2, at 10uM
Format: cell-based
Design: test concentration 10 uM, cell line HepG2-A16-CD81EGFP
Details: human, HepG2-A16-CD81EGFP cells; read-out: INHIBITION
In short: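 Uninfected HepG2-A16-CD81EGFP cells, 3 × 10^3 per well, 1536-well, plated on prespotted compound at 10 μM final, parasite-free screening media added to match infected plates; puromycin 10 μM positive, DMSO 0.5% negative; run in parallel with 48 h PbLuc assay at 37 °C, 5% CO2; viability by CellTiter-Glo luminescence, normalized to controls.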

Row | SMILES | cytotoxicity at 10 µM [%]
1 | Cc1nnc([C@H]2CCN(CCCc3ccccc3)C2)o1 | 2.87
2 | CCOC(=O)C(C)NC(=O)N1CCN(c2nc3ccccc3n2C)CC1 (stereo unspecified) | 3.39
3 | O=C(NC[C@@H]1CCCO1)c1cccnc1N1CCCC1c1ccccc1 (stereo partly specified) | 3.95
4 | CN(CCc1ccccc1)C(=O)c1cccnc1OCC(F)(F)F | 13.5
5 | COc1ccc2[nH]c(C(=O)NCC3(N)CCCC3)cc2c1 | 4.3
6 | COCCCN(Cc1ccccn1)S(=O)(=O)c1ccc(OC)cc1 | 5.85
7 | CCc1c(-c2ccccc2)nc2c(c(C)c(C)n2CCN(C)C)c1N | 17.7
8 | Cc1nn(C)c2nc(C(C)C)cc(C(=O)Nc3n[nH]c(C4CC4)n3)c12 | -4.38
9 | O=C1CC(NS(=O)(=O)c2ccc(Cl)cc2)CN1 (stereo unspecified) | 6.66
10 | Cc1ccc(S(=O)(=O)NCCc2ccoc2)s1 | 2.69
11 | O=C(CCC(=O)N1CCC(Oc2ncccc2Br)CC1)c1ccccc1 | 30.4
12 | CS(=O)(=O)C1CCN(S(=O)(=O)Cc2cccc(F)c2)CC1 | -19.1
13 | O=C(Cc1cccs1)NCC1Cn2nnc(-c3ccoc3)c2CO1 (stereo unspecified) | 6.06
14 | CCN1C(=O)CC[C@@H]2[C@H]1CCN2S(=O)(=O)Cc1ccc(C)cc1 | 0.0218
15 | CN(Cc1cn2c(n1)CN(C(=O)C1CCCO1)CC2)Cc1ccco1 (stereo unspecified) | 8.24
16 | O=C(NCC1CC1)C1CN(C(=O)c2ccco2)CC12CCOCC2 (stereo unspecified) | 6.61
17 | Cn1ncc2c1NC(=O)CC2c1ccc(O)cc1 (stereo unspecified) | 24.3
18 | Cn1cccc1C(=O)NCc1cnc2n1CCN(C(=O)N1CCCC1)C2 | -5.61
19 | Cc1c(-c2cc(-c3cnn(C)c3C)n(CC(=O)NC3CC3)n2)cnn1C | 9.26
20 | CCn1nc(C)c2c1cnn2CC(=O)Nc1ccc(OC)cc1C | -80.1
21 | Cn1ncc(C(=O)O)c1C(=O)Nc1nc2ccccc2s1 | 7.9
22 | Cn1nc(C2CCN(C(=O)c3cnccn3)C2)cc1CCO (stereo unspecified) | 9.95
23 | O=C(CCc1cccnc1)N1CCCCC1c1ccn2ccnc2n1 (stereo unspecified) | -4.28

Row | SMILES | cytotoxicity at 10 µM [%]
24 | CNc1cncc(C2CCCN2Cc2cccc(C)n2)n1 (stereo unspecified) | -8.3
25 | CO[C@H]1CCN(C(=O)c2ccc3oc(C)cc3c2)C[C@@]12CCCO2 | 25.9
26 | CC(=O)N1CCN([C@@H]2CCC[C@@H](N(C)C(=O)C3CC3)[C@H]2O)CC1 | -5.97
27 | Cc1cnn(CC(C)NCc2ccc(C#N)cc2F)c1 (stereo unspecified) | -7.44
28 | O=C(Cc1ccc(F)cc1F)NCC(=O)Nc1ccccn1 | 3.24
29 | CC1CCCN(S(=O)(=O)NCCCn2ccc3ccccc32)C1 (stereo unspecified) | 13.6
30 | CC(NCc1cccc(NC(=O)C2CCCCC2)c1)c1cnn(C)c1 (stereo unspecified) | -0.26
31 | COc1ccc(N2CCC(NC(=O)c3sccc3C)CC2)cc1 | -2.28
32 | Cc1ccc(-c2cc(C(=O)NCC3CCOC3)n[nH]2)s1 (stereo unspecified) | -4.09
33 | Cc1nc(CC2CCCN(Cc3nc4ccccc4c(=O)[nH]3)C2)no1 (stereo unspecified) | -44
34 | Cc1cnc(C(=O)N2CCC(COCc3ccccc3)C2)cn1 (stereo unspecified) | 7.54
35 | CC(C)(C)c1nc(CC(=O)NCCC(=O)Nc2ccncc2)cs1 | 12.8
36 | Cc1cn2c(CN(C)C(=O)c3nccnc3N)c(C)nc2s1 | -4.12
37 | Cc1cc(CNc2cccc(C(=O)N(C)c3ccccc3)c2)no1 | 2.95
38 | COc1cccc(C(=O)NCc2ccccc2S(=O)(=O)N(C)C)c1 | -5.52
39 | COc1cc2nc(NCc3scnc3C)nc(N)c2cc1OC | 6.34
40 | CNC(=O)CN1CCC(c2cc(OC)cc(OC)c2)C1 (stereo unspecified) | 4.38
41 | CC(C)COc1cncc(NC(CO)c2ccco2)n1 (stereo unspecified) | -5.08
42 | COCc1noc(C2(c3ccc(Cl)cc3)CCOCC2)n1 | 1.86
43 | c1ccc(-c2noc(CNC3CCCN(c4cccnn4)C3)n2)nc1 (stereo unspecified) | 4.86
44 | CCc1nc(C(=O)N2CCN(CCc3ccc(OC)cc3)CC2)c[nH]1 | -9.56
45 | O=S(=O)(CCc1ccccc1)Cc1nc(C2CC2)no1 | 1.03
46 | CCc1nc(Cn2c(=O)n(C)c3ccccc32)no1 | -45.1

Row | SMILES | cytotoxicity at 10 µM [%]
47 | Cc1cc(CNCCNS(C)(=O)=O)sc1Br | -4.6
48 | CCOCC(=O)Nc1nccn1Cc1ccc(Br)cc1 | -44.8
49 | COc1cccc(CNCc2nnc3n2CC(C(F)(F)F)CC3)c1 (stereo unspecified) | 14
50 | O=C(CCc1ccccn1)N1CCc2cc(Cl)cc(Cl)c2C1 | -40.9
51 | c1cnn(CC2CN(c3ncnc4sccc34)CCO2)c1 (stereo unspecified) | 25.1
52 | CC(C)N1CCC2(CC1)CC(c1cccnc1)C(=O)N2 (stereo unspecified) | -67.2
53 | COCCN1C[C@H]2[C@@H](C1)N(C(=O)COc1ccccc1)CC[C@H]2OC | -1.34
54 | CNc1nc2c(s1)C(=O)CN(C(=O)[C@@H](N)Cc1cccc(OC)c1)C2 | -4.08
55 | CC(C)[C@H](NS(C)(=O)=O)C(=O)NCc1cc(-c2cccc(Cl)c2)nn1C | -5.47
56 | C=C(C)COc1cccc(CN(C)C(C)c2nccs2)c1 (stereo unspecified) | -49.2
57 | CCN1CCCC1CN(Cc1cc[nH]n1)CC1CCN(CCOC)CC1 (stereo unspecified) | -5.14
58 | Fc1ccc(C(CNc2ccncn2)N2CCCC2)cc1 (stereo unspecified) | 15.9
59 | CC(=O)N1C[C@H]2CNC[C@@]2(C(=O)NCCNc2ccncc2C)C1 | -6.4
60 | OC1(CN2CCCC2)CCCN(Cc2cnc(-c3ccccc3)nc2)C1 (stereo unspecified) | -11.9
61 | CN(Cc1cnn(C)c1)C1CCN(c2cccc(-c3cscn3)c2)CC1 | -0.724
62 | O=C(c1ncc[nH]1)N1CCC(Cn2cc(-c3cccc(Cl)c3)nn2)CC1 | -12.8
63 | CN1CCC(Cc2noc(-c3cccc(OCC(N)=O)c3)n2)CC1 | -4.42
64 | c1ccc(CN2CCCC(CNc3ncnc4c3CCNCC4)C2)cc1 (stereo unspecified) | -9.89
65 | Cc1cc(CC(C)Nc2nc(C3CCCC3)nc3c2cnn3C)[nH]n1 (stereo unspecified) | -6.12
66 | CC(Cn1cncn1)NCCN1CCc2ccccc2C1 (stereo unspecified) | -1.27
67 | CC(C)C1CN(S(=O)(=O)C2CC2)CCCN1Cc1ccc(F)cc1 (stereo unspecified) | 7.01
68 | CCCn1cc(C(=O)NCCc2ccncc2)c(C)n1 | 11.2
69 | CN(C)C(C(=O)N1CC(Oc2ccccc2F)C1)c1ccccc1F (stereo unspecified) | -0.598

Row | SMILES | cytotoxicity at 10 µM [%]
70 | NC(=O)CN1CC2(CCC1=O)CCN(Cc1ccc(Cl)c(F)c1)CC2 | -5
71 | CCNc1ccnc(NC2CCN(C(=O)c3ccc(C)cc3)CC2)n1 | 5.09
72 | COc1ccc(OC)c(-n2cnnc2CN)c1 | -4.4
73 | COc1ccccc1OCCCc1cc(C#N)ccn1 | -11.5
74 | CC(=O)Nc1ccc(CNC(=O)CNCc2nnc(C)o2)cc1 | 10.7
75 | O=C(c1cccnc1N1CCOC(c2ccc(Cl)cc2)C1)N1CCCC1 (stereo unspecified) | 7.21
76 | CCc1n[nH]c(C(=O)N2CCCC3(CN(C)C(=O)O3)C2)c1C (stereo unspecified) | -44.7
77 | CC(CN1CCC2(CC1)c1nc[nH]c1CCN2S(C)(=O)=O)C(F)(F)F (stereo unspecified) | -8.51
78 | O=C1CCC2(CCCN(C(=O)c3cscn3)C2)CN1CCc1c[nH]cn1 (stereo unspecified) | -13
79 | NC(=O)C1CCN(C(=O)c2cccc(CN3CCOCC3)c2)CC1 | -20
80 | Cc1ccccc1N1CCN(C(=O)c2ccc[nH]2)C(C)C1 (stereo unspecified) | -8.68
81 | Clc1ccc(C2NCCc3cc4c(cc32)OCCO4)cc1 (stereo unspecified) | -16.3
82 | O=C1NCC2(CCCN(CCc3ccccc3)C2)Oc2ccccc21 (stereo unspecified) | 2.93
83 | Cc1cccc(N2CCN(C(=O)CCc3c(C)noc3Cl)CC2)c1 | -9.73
84 | CCc1noc(C)c1C(=O)N1CCCC1Cn1cccn1 (stereo unspecified) | -3.04
85 | O=C1COc2cc(C(=O)NS(=O)(=O)c3ccc(F)cc3)ccc2N1 | -8.47
86 | CCN(CC1CCOC1)C(=O)c1ccccc1S(C)(=O)=O (stereo unspecified) | -0.945
87 | Cc1csc(N2CCN(CC(=O)NC3CCOCC3)CC2C)n1 (stereo unspecified) | -7.13
88 | NC(=O)C1CCN(CCc2ccc(NC(=O)C3CC3)cc2)CC1 | -7.72
89 | CC(C)n1cc(CN2CCCN(C(=O)COC3CCCC3)CC2)cn1 | -15.5
90 | CCc1nnc2n1CCN(CC(=O)Nc1cc(C)nn1C)C2 | 6.98
91 | CCN(Cc1ccc2c(c1)OCCO2)C(=O)NC(C)Cn1cccn1 (stereo unspecified) | -10.6
92 | COc1cc(CNc2cc(N3CCCC3CO)ncn2)ccn1 (stereo unspecified) | -28.5

Row | SMILES | cytotoxicity at 10 µM [%]
93 | O=C1NCC(C(=O)Nc2ncc(Cc3ccccc3)s2)N1 (stereo unspecified) | 5.92
94 | CC(C(=O)NCc1ccc(N2CCCC2)nc1)S(C)(=O)=O (stereo unspecified) | -13.4
95 | COc1ccc(CCCNCc2c(C)nn(C)c2N(C)C)cc1OC | -19.2
96 | c1cnn(CC2CN(Cc3nc(-c4ccoc4)no3)CCO2)c1 (stereo unspecified) | -23.8
97 | CN1CCOC(CNCc2csc(C3CCCC3)n2)C1 (stereo unspecified) | -0.383
98 | CS(=O)(=O)N1CCC(NC(=O)COc2ccc(Br)cc2Cl)CC1 | 3.25
99 | Cc1ccc(C(=O)N2CCCC(c3nncn3C)C2)c(C)c1 (stereo unspecified) | -14.1
100 | C=C(C)COCCNC(=O)C1CCCN1C(C)=O (stereo unspecified) | -10.7
101 | CC(NC(=O)N(C)Cc1ccsc1)c1ccc2c(c1)OCO2 (stereo unspecified) | -10.6
102 | Cn1cc(C2CCCN2CCCc2nc(-c3cccs3)no2)cn1 (stereo unspecified) | -6.88
103 | Cc1cc(C(=O)NCc2cccnc2OC(C)C)no1 | -7.37
104 | COCC1CN(Cc2ccncc2)Cc2nnn(CC3CC3)c21 (stereo unspecified) | -5.91
105 | Cn1ccnc1CN1CC[C@@H](NS(C)(=O)=O)[C@@H]1Cc1ccccc1 | -77.2
106 | Cn1cnc2c1C(COCC1CCOCC1)CN(C(=O)C1CC=CC1)C2 (stereo unspecified) | -75.5
107 | Cn1cncc1CNC1CC2(CCN(CC3CC3)CC2)c2ccccc21 (stereo unspecified) | 0.565
108 | CS(=O)(=O)N1CCOCC2(CN(Cc3nccs3)CCO2)C1 (stereo unspecified) | 7.49
109 | CC(C)N(C)Cc1cncc2c1CCN(C(=O)c1ccccc1F)C2 | 2.35
110 | CCc1ccc(NC(=O)N2C[C@@H]3C[C@H](C(=O)N4CCCC4)[C@H](C2)O3)cc1 | -6.71
111 | CN(C)S(=O)(=O)N1C[C@H]2CC[C@@H](C1)N(Cc1ccc3nsnc3c1)C2 | -7.7
